Laboratory results as given in ChEMBL document CHEMBL1152560, “Substituted 2-arylbenzothiazoles as kinase inhibitors: hit-to-lead optimization” (Bioorg Med Chem, 2009).

Legend:
[1] = biological target: T1, Tyrosine-protein kinase ZAP-70 (Homo sapiens) (UniProt P43403); experiment: Residual activity of ZAP70 at 1 uM by microplate scintillation counting
T1 sequence (whole entry): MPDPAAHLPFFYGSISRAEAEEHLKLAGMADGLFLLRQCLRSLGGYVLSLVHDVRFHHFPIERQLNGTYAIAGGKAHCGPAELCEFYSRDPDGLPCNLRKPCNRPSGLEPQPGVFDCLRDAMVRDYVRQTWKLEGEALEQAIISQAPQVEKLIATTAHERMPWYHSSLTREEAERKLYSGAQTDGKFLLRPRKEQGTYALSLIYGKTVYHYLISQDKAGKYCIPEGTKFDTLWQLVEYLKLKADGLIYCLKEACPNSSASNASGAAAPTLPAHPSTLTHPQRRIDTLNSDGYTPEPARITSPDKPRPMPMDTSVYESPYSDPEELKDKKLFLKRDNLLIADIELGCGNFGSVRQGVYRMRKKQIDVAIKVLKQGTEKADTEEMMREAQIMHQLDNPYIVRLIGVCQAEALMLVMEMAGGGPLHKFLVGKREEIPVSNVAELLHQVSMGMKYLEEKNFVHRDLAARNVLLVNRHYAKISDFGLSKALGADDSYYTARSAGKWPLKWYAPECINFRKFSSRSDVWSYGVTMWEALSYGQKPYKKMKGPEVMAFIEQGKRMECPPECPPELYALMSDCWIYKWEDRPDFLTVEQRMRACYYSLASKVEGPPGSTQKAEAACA

[2] = biological target: Death-associated protein kinase 2 (Homo sapiens) (UniProt Q9UIK4); experiment: Residual activity of DAPK2 at 1 uM by microplate scintillation counting
Sequence of Death-associated protein kinase 2 (Homo sapiens) (Q9UIK4 whole entry, looked up): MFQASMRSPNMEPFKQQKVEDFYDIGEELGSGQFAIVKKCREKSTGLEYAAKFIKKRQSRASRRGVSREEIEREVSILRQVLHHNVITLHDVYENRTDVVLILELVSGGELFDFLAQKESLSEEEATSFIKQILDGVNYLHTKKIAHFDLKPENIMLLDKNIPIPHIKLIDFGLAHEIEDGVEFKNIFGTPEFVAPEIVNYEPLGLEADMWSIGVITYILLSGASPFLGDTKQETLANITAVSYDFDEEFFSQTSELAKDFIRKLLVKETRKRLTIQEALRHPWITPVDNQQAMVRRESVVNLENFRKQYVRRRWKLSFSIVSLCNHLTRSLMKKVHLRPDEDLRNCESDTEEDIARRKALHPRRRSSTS

[3] = biological target: Tyrosine-protein kinase Fer (Homo sapiens) (UniProt P16591); experiment: Residual activity of FER at 10 uM by microplate scintillation counting
Sequence of Tyrosine-protein kinase Fer (Homo sapiens) (P16591 whole entry, looked up): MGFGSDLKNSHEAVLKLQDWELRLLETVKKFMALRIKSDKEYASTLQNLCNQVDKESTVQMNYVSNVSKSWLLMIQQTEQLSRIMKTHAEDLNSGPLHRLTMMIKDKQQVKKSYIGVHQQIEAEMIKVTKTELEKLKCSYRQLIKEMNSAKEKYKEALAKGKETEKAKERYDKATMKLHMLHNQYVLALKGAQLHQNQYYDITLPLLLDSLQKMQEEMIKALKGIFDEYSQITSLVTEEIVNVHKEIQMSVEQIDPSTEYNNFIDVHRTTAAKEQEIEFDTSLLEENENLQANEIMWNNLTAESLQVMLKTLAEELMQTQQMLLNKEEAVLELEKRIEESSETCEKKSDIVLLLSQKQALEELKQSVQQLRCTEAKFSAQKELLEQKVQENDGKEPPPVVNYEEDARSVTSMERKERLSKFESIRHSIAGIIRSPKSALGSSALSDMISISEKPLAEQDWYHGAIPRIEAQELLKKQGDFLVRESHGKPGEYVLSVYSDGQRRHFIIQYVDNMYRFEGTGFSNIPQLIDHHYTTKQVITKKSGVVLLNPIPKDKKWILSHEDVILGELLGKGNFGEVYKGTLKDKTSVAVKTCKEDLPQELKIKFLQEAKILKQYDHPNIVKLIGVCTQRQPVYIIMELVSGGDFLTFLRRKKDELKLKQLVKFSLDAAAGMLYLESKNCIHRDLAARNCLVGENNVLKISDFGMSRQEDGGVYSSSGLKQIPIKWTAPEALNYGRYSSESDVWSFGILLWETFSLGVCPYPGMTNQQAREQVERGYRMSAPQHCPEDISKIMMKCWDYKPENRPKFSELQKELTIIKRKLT

[4] = biological target: Mitogen-activated protein kinase 8 (Homo sapiens) (UniProt P45983); experiment: Residual activity of JNK1 at 10 uM by microplate scintillation counting
Sequence of Mitogen-activated protein kinase 8 (Homo sapiens) (P45983 whole entry): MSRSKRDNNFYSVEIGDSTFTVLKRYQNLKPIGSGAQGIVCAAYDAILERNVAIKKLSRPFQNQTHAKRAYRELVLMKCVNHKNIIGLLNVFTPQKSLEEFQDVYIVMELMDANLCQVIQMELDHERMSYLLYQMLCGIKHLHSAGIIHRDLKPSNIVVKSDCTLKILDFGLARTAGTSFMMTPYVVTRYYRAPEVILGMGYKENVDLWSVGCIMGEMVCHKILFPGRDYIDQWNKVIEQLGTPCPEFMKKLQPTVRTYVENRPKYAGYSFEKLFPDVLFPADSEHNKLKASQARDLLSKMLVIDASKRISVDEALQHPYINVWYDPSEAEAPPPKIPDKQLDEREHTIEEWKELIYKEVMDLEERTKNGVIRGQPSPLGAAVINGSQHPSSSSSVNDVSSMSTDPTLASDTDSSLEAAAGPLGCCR

[5] = biological target: Protein kinase C beta type (Homo sapiens) (UniProt P05771); experiment: Residual activity of PKCbeta2 at 0.1 uM by microplate scintillation counting
Sequence of Protein kinase C beta type (Homo sapiens) (P05771 2-671 limits assumed): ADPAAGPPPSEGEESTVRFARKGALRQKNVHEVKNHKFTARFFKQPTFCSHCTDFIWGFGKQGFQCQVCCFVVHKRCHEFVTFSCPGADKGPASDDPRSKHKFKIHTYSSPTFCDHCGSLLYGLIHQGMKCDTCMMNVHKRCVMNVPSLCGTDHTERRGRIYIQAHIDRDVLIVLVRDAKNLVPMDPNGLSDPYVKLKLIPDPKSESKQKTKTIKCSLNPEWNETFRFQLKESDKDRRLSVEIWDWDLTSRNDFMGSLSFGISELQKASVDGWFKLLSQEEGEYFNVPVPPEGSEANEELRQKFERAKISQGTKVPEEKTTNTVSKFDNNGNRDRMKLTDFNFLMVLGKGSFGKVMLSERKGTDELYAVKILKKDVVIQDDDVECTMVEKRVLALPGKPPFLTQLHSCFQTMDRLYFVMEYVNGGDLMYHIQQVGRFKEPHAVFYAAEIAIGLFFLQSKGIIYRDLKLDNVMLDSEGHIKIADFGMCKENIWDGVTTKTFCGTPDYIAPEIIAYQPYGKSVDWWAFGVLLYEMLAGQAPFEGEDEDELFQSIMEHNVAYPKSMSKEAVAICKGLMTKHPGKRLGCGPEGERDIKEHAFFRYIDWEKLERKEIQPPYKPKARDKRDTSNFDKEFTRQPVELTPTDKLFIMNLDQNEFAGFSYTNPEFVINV

[6] = biological target: T2, Eukaryotic translation initiation factor 2-alpha kinase 3 (Homo sapiens) (UniProt Q9NZJ5); experiment: Residual activity of EIF2AK3 at 1 uM by microplate scintillation counting
T2 sequence (whole entry): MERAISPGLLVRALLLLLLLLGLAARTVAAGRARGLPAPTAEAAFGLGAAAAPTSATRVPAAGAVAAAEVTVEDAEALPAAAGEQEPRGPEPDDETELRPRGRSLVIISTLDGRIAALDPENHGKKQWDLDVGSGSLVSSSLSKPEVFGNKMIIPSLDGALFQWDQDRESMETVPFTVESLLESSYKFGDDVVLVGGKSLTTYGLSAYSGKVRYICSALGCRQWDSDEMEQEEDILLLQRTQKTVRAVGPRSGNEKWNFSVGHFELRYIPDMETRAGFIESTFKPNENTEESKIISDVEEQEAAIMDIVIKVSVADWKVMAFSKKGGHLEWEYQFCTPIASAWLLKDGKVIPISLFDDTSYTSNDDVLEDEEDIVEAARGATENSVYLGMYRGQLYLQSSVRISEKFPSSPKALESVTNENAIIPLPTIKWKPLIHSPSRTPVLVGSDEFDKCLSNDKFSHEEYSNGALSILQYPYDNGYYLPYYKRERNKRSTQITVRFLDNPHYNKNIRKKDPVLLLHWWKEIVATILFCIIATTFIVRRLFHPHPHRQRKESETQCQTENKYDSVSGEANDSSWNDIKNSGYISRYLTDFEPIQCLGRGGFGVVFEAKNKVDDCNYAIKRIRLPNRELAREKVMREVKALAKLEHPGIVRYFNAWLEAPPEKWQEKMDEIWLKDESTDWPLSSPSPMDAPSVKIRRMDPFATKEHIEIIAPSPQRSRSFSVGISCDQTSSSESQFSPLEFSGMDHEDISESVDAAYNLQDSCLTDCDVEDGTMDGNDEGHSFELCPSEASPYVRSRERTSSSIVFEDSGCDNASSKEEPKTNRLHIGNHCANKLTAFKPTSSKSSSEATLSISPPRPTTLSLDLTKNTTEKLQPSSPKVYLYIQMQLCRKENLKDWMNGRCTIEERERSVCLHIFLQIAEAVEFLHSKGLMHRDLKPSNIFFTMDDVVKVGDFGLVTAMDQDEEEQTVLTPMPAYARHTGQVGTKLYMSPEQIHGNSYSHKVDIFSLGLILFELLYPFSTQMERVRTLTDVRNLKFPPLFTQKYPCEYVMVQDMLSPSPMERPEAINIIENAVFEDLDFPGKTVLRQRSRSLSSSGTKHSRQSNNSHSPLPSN

Aurora kinase B = Aurora kinase B (Homo sapiens, UniProt Q96GD4); experiment: Inhibition of Aurora-B by microplate scintillation counting
Sequence of Aurora kinase B (Q96GD4 whole entry): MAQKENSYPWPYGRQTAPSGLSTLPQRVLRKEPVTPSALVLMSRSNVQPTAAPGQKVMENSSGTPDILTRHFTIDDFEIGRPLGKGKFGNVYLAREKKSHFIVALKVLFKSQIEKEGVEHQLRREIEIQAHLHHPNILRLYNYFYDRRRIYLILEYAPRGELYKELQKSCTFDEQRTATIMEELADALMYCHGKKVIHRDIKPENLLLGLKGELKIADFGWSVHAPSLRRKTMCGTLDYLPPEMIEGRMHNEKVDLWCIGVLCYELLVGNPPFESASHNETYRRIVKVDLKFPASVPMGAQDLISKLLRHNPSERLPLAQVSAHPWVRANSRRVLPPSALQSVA
How it was run: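 Substrates: tetra(LRRWSLG) for Aurora A/B; poly(Ala,Glu,Lys,Tyr)6:2:5:1 for PDGFRβ; poly(Glu,Tyr)4:1 for TIE2 and VEGFR2. Stopped with 2% H3PO4.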

[7] = tested on: Epidermal growth factor receptor (Homo sapiens), P00533 [T790M]; experiment: Residual activity of EGFR T790M mutant at 10 uM by microplate scintillation counting
[8] = biological target: Tyrosine-protein kinase Lck (Homo sapiens) (UniProt P06239); experiment: Residual activity of LCK at 10 uM by microplate scintillation counting
Sequence of Tyrosine-protein kinase Lck (Homo sapiens) (P06239 2-509 limits assumed): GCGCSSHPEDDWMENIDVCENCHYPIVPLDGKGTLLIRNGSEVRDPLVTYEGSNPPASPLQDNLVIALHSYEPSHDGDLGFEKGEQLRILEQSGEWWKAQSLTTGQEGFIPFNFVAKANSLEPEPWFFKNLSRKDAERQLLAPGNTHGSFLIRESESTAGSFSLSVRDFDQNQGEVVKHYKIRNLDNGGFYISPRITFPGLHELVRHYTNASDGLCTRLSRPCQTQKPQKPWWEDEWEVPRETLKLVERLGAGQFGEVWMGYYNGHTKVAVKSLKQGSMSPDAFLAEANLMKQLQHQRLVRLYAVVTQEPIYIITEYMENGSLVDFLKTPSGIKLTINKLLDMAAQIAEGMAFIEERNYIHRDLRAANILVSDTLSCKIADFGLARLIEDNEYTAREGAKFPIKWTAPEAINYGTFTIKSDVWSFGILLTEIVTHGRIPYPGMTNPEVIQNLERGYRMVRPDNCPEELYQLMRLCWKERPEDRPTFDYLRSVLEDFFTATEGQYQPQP

[9] = biological target: Dual specificity tyrosine-phosphorylation-regulated kinase 1A (Homo sapiens) (UniProt Q13627); experiment: Residual activity of DYRK1A at 1 uM by microplate scintillation counting
[10] = biological target: T3, Protein kinase C iota type (Homo sapiens) (UniProt P41743); experiment: Residual activity of PKCiota at 10 uM by microplate scintillation counting
T3 sequence (whole entry): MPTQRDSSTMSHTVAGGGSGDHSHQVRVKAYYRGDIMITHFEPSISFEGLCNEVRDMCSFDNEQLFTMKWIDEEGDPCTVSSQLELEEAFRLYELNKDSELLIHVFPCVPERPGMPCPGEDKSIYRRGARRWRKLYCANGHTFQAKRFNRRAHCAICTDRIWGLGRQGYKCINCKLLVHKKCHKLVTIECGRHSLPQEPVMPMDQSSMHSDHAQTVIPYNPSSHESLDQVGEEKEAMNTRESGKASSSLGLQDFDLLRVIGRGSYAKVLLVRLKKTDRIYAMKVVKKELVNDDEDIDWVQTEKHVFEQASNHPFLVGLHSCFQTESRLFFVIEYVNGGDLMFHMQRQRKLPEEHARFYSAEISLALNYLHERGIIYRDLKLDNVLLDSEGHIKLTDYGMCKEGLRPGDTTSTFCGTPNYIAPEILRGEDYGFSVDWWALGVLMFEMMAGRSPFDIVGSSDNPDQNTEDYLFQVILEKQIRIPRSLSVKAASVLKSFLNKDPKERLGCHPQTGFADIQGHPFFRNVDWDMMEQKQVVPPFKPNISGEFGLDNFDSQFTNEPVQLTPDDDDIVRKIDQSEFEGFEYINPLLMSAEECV

COc1cc2c(Oc3ccc(-c4nc5ccccc5s4)cc3F)ncnc2cc1OCCCN1CCN(C)CC1
residual activity [1]: 120% | residual activity [2]: 90% | residual activity [3]: 16% | residual activity [4]: 264% | residual activity [5]: 87% | residual activity [6]: 90% | IC50 (Aurora kinase B): 130 nM | residual activity [7]: 41% | residual activity [8]: 2% | residual activity [9]: 91% | residual activity [10]: 46%

COc1cc2c(Oc3ccc(-c4nc5ccccc5s4)cc3)ncnc2cc1OCCCN1CCCC1
residual activity [1]: 145% | residual activity [2]: 92% | residual activity [3]: 73% | residual activity [4]: 305% | residual activity [5]: 99% | residual activity [6]: 102% | IC50 (Aurora kinase B): 162 nM | residual activity [7]: 96% | residual activity [8]: 6% | residual activity [9]: 92% | residual activity [10]: 51%

COc1cc2c(Oc3ccc(-c4nc5ccccc5s4)cc3)ncnc2cc1OCCCN1CCN(C)CC1
residual activity [1]: 116% | residual activity [2]: 79% | residual activity [3]: 79% | residual activity [4]: 272% | residual activity [5]: 101% | residual activity [6]: 100% | IC50 (Aurora kinase B): 63 nM | residual activity [7]: 88% | residual activity [8]: 4% | residual activity [9]: 93% | residual activity [10]: 44%
